Experimental data as given in ChEMBL document CHEMBL3526118, “Combination of GSH trapping and time-dependent inhibition assays as a predictive method of drugs generating highly reactive metabolites” (Drug Metab Dispos, 2011).

Experiments:
CYP3A4 [1] = biological target: T1, CYP3A4 (Homo sapiens, UniProt P08684); assay: Time dependent inhibition of CYP3A4 (unknown origin) at 10 uM by LC/MS system; type: ADME
Procedure, shortened: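 CYP3A4: human liver microsomes at 0.5 mg/mL in preincubation, 0.1 M sodium phosphate, NADPH-generating system, 0 or 30 min. Ten-fold dilution into incubation with 2.5 μM midazolam (final), 10 min. Each value is relative to the matched control without inhibitor. % enzyme inactivation = 100 × [1 − %control(30 min)/%control(0 min)]; 10% threshold.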

CYP2C8 [2] = biological target: T2, CYP2C8 (Homo sapiens, UniProt P10632); assay: in vitro
T2 sequence (P10632 whole entry): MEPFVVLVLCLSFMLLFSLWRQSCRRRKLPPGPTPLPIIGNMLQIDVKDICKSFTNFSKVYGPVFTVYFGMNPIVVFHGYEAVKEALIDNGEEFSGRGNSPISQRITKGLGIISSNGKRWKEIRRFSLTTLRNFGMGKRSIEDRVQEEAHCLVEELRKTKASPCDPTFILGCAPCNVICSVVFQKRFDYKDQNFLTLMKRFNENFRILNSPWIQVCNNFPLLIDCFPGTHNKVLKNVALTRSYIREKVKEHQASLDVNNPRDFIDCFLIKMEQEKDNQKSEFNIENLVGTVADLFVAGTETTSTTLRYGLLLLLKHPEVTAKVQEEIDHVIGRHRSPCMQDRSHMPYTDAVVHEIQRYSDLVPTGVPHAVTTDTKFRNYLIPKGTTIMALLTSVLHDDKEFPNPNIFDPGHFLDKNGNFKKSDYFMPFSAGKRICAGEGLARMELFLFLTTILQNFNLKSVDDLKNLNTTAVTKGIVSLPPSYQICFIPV

CYP1A2 = biological target: T3, CYP1A2 (Homo sapiens, UniProt P05177); assay: in vitro
T3 sequence (P05177 whole entry): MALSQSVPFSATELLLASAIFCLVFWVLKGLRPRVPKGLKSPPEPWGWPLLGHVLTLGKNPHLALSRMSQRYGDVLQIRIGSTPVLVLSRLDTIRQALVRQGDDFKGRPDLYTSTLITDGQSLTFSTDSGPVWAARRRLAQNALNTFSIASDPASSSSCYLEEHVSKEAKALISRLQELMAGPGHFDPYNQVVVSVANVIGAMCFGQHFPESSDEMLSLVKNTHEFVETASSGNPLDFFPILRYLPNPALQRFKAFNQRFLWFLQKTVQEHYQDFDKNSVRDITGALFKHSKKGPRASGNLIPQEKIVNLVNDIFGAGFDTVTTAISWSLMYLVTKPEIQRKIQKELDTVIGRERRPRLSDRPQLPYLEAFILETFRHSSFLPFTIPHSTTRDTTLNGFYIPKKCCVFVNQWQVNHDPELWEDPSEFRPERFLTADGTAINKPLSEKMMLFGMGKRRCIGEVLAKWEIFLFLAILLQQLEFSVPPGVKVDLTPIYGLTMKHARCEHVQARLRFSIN

CYP2C9 = CYP2C9 (Homo sapiens, UniProt P11712); assay: in vitro
CYP2D6 = CYP2D6 (Homo sapiens, UniProt P10635); assay: in vitro
CYP2B6 = biological target: T4, CYP2B6 (Homo sapiens, UniProt P20813); assay: in vitro
T4 sequence (P20813 whole entry): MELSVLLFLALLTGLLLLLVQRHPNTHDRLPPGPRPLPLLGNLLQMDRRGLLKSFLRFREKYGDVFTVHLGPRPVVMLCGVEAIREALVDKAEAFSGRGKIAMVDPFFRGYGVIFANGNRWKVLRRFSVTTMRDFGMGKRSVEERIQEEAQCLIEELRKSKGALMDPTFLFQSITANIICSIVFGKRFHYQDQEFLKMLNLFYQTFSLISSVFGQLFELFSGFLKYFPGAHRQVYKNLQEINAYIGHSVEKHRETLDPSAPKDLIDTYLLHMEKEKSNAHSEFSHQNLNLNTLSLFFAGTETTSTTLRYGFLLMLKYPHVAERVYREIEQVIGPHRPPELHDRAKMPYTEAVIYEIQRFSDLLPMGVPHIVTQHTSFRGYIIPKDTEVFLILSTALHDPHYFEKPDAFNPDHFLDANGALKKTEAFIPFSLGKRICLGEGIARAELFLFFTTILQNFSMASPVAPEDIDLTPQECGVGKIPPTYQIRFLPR

CYP2C19 = CYP2C19 (Homo sapiens, UniProt P33261); assay: in vitro
Liver microsome [3] = assay: Metabolic activation in human liver microsomes assessed as [3H]GSH adduct formation rate measured per mg of protein at 100 uM by [3H]GSH trapping assay
Liver microsome [4] = assay: Covalent binding in human liver microsomes measured per mg of protein using radiolabelled compound at 10 uM after 1 hr incubation by liquid scintillation counting
[5] = Intrinsic clearance for reactive metabolites formation assessed as summation of [3H]GSH adduct formation rate-based reactive metabolites formation and cytochrome P450 (unknown origin) inactivation rate-based reactive metabolites formation; conditions: human
Liver microsome [6] = conditions: human, microsomes, 100 µM
CYP3A4 [7] = biological target: T1, CYP3A4; assay: in vitro
[8] = Intrinsic clearance for reactive metabolites formation per mg of protein based on cytochrome P450 (unknown origin) inactivation rate by TDI assay; conditions: human
CYP2C8 [9] = biological target: T2, CYP2C8; assay: Time dependent inhibition of CYP2C8 (unknown origin) at 10 uM by LC/MS system; type: ADME
Procedure, shortened: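 CYP2C8 in human liver microsomes (1.0 mg/mL in preincubation), 0.1 M sodium phosphate, NADPH-generating system. Preincubation 0 or 30 min, then ten-fold dilution into incubation with 10 μM paclitaxel (final) for 10 min.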

Sequence of CYP2D6 (P10635 whole entry): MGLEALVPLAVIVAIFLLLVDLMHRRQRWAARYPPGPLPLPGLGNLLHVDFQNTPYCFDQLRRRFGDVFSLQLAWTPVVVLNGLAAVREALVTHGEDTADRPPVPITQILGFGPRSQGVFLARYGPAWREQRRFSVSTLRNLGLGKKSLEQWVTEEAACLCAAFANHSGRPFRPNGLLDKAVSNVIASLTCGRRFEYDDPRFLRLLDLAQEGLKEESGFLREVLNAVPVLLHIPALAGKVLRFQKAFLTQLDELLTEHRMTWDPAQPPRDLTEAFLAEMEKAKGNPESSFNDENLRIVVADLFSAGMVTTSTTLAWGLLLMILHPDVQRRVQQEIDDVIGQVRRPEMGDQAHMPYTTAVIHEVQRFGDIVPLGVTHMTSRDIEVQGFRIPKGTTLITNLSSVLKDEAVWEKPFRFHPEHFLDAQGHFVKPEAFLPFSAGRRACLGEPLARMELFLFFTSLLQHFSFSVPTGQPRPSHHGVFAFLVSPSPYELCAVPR
T1 sequence (P08684 whole entry): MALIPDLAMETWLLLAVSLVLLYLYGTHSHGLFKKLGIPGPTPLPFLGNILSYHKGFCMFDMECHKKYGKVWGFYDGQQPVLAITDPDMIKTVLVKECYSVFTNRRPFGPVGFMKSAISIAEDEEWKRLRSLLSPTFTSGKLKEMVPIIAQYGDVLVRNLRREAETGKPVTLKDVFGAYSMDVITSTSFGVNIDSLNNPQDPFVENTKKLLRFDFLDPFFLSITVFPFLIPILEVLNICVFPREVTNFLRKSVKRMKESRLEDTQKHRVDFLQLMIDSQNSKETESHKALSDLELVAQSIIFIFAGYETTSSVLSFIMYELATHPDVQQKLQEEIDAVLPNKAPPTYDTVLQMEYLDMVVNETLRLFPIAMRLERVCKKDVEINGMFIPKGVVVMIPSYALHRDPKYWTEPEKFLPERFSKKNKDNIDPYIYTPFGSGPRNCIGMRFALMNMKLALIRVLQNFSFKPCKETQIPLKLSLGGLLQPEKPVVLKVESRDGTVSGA
Sequence of CYP2C19 (P33261 whole entry): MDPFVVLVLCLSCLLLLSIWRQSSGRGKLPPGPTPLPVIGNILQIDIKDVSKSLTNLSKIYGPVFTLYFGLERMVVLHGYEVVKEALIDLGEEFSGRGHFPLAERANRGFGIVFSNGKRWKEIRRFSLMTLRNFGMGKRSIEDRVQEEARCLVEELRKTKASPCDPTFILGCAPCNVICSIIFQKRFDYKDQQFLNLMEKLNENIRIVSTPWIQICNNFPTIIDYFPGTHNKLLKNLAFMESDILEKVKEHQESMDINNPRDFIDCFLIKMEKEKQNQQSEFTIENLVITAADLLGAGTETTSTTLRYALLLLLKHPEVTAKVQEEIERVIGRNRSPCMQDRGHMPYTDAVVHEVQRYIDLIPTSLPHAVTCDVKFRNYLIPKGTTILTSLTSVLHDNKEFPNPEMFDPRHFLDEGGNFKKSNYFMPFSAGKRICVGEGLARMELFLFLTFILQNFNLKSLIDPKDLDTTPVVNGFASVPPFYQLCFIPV
Sequence of CYP2C9 (P11712 whole entry): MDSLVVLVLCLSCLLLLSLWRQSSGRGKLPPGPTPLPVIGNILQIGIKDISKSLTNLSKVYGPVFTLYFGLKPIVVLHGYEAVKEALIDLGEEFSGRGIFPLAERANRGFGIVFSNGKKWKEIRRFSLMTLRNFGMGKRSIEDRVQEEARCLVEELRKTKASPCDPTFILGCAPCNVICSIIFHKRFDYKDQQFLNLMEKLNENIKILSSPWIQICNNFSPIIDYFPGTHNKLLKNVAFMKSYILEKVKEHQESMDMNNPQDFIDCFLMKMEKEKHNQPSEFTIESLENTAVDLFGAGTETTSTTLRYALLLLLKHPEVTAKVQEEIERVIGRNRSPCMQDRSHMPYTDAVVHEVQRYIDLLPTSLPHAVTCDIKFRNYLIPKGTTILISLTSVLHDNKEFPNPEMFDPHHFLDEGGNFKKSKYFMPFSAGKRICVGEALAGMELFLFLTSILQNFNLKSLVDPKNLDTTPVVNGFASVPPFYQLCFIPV

Structure (SMILES) | inhibition at 10 µM (CYP3A4 [1]) [%] | inhibition at 100 µM (CYP2C8 [2]) [%] | inhibition at 100 µM (CYP1A2) [%] | inhibition at 100 µM (CYP2C9) [%] | inhibition at 100 µM (CYP2D6) [%] | inhibition at 100 µM (CYP2B6) [%] | inhibition at 100 µM (CYP2C19; microsomes) [%] | Drug metabolism (Liver microsome [3]) | PB (Liver microsome [4]) [pmol] | clearance [5] [µL/min/mg] | CLH (Liver microsome [6]) [µL/min/mg] | inhibition at 100 µM (CYP3A4 [7]) [%] | clearance [8] [µL/min/mg] | inhibition at 100 µM (CYP2C19; human liver microsomes) [%] | inhibition at 10 µM (CYP2C8 [9]) [%]
CC(=O)Nc1ccc(O)cc1 [ACETAMINOPHEN] | < 10 | < 10 | < 10 | < 10 | < 10 | < 10 | – | – | – | – | – | – | – | – | –
NC(=O)N1c2ccccc2C=Cc2ccccc21 [CARBAMAZEPINE] | < 10 | < 10 | < 10 | < 10 | < 10 | < 10 | < 10 | metabolite_not_detected | 3.3 | – | – | – | – | – | –
O=C(O)Cc1ccccc1Nc1c(Cl)cccc1Cl [DICLOFENAC] | – | < 10 | < 10 | < 10 | < 10 | < 10 | < 10 | 1 pmol/min | – | 0.01 | 0.01 | < 10 | – | – | –
CC[C@H]1OC(=O)[C@H](C)[C@@H](O[C@H]2C[C@@](C)(OC)[C@@H](O)[C@H](C)O2)[C@H](C)[C@@H](O[C@@H]2O[C@H](C)C[C@H](N(C)C)[C@H]2O)[C@](C)(O)C[C@@H](C)C(=O)[C@H](C)[C@@H](O)[C@]1(C)O [ERYTHROMYCIN] | – | < 10 | < 10 | < 10 | < 10 | < 10 | – | metabolite_not_detected | 57.1 | 0.021 | – | 45 | 0.021 | < 10 | –
CC(C)C(=O)Nc1ccc([N+](=O)[O-])c(C(F)(F)F)c1 [FLUTAMIDE] | – | < 10 | < 10 | < 10 | < 10 | < 10 | – | 2 pmol/min | 178 | 0.02 | 0.02 | < 10 | – | < 10 | –
COc1ccc2c(c1)c(CC(=O)O)c(C)n2C(=O)c1ccc(Cl)cc1 [INDOMETHACIN] | – | 14 | < 10 | < 10 | < 10 | < 10 | – | metabolite_not_detected | 14.7 | 0.001 | – | < 10 | 0.001 | < 10 | –
Cc1ccnc2c1NC(=O)c1cccnc1N2C1CC1 [NEVIRAPINE] | – | < 10 | < 10 | < 10 | < 10 | < 10 | – | 1.2 pmol/min | 19.1 | 0.013 | 0.012 | < 10 | 0.001 | 12 | –
Cc1cc2c(s1)Nc1ccccc1N=C2N1CCN(C)CC1 [OLANZAPINE] | – | < 10 | < 10 | < 10 | 63 | < 10 | – | 11.3 pmol/min | 138.9 | 0.119 | 0.113 | < 10 | 0.006 | < 10 | –
O=C1NC(=O)C(c2ccccc2)(c2ccccc2)N1 [PHENYTOIN] | – | < 10 | < 10 | < 10 | < 10 | < 10 | < 10 | 1.2 pmol/min | 4.4 | 0.012 | 0.012 | < 10 | – | – | –
CC[C@H](C)C(=O)O[C@H]1C[C@H](O)C=C2C=C[C@H](C)[C@H](CC[C@@H](O)C[C@@H](O)CC(=O)O)[C@H]21 [PRAVASTATIN] | – | < 10 | < 10 | < 10 | < 10 | < 10 | < 10 | metabolite_not_detected | 3.7 | – | – | < 10 | – | – | –
CC(C)NCC(O)COc1cccc2ccccc12 (stereo not drawn) [PROPRANOLOL] | – | < 10 | 25 | < 10 | < 10 | < 10 | < 10 | – | – | 0.031 | – | < 10 | 0.004 | – | –
CC(C)c1nc(CN(C)C(=O)N[C@H](C(=O)N[C@@H](Cc2ccccc2)C[C@H](O)[C@H](Cc2ccccc2)NC(=O)OCc2cncs2)C(C)C)cs1 [RITONAVIR] | – | – | – | – | – | – | – | metabolite_not_detected | 253.3 | 3.55 | – | – | 3.55 | – | –
Nc1c2c(nc3ccccc13)CCCC2 [TACRINE] | – | < 10 | 28 | < 10 | 24 | < 10 | < 10 | metabolite_not_detected | 137 | 0.007 | – | < 10 | 0.007 | – | –
CC/C(=C(\c1ccccc1)c1ccc(OCCN(C)C)cc1)c1ccccc1 [TAMOXIFEN] | – | – | < 10 | – | – | < 10 | < 10 | metabolite_not_detected | 11.5 | – | – | < 10 | – | – | < 10
CC(=O)CC(c1ccccc1)c1c(O)c2ccccc2oc1=O (stereo not drawn) [WARFARIN] | – | < 10 | 19 | < 10 | < 10 | < 10 | – | metabolite_not_detected | 15.9 | 0.003 | – | < 10 | 0.003 | < 10 | –
Cc1cc(CC(=O)O)n(C)c1C(=O)c1ccc(Cl)cc1 [ZOMEPIRAC] | – | < 10 | < 10 | < 10 | < 10 | < 10 | < 10 | metabolite_not_detected | 6.4 | – | – | < 10 | – | – | –
